Data from ChEMBL document CHEMBL1129293 (J Med Chem, 1996).

Assays:
[1] = molecular target: D(2) dopamine receptor (Rattus norvegicus) (UniProt P61169); assay: Affinity towards Dopamine receptor D2 was evaluated in rat striatal membrane using [3H]spiperone as radioligand; assay type: cell membranes; settings: Striatum
[2] = molecular target: D(1A) dopamine receptor (Rattus norvegicus) (UniProt P18901); assay: Affinity towards Dopamine receptor D1 was evaluated in rat striatal membrane using [3H]SCH-23,390 as radioligand; assay type: cell membranes; settings: Striatum
How it was run: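 Male Sprague-Dawley rats, 200–400 g; striatum dissected from coronal slices, used fresh or held at -70 °C. Membranes homogenized and twice centrifuged at 27000g in ice-cold 50 mM HEPES, 4.0 mM MgCl2, pH 7.4, final ca. 2.0 mg wet weight/mL. Incubation with [3H]SCH23390 at 37 °C for 15 min; bound radioactivity by liquid scintillation; protein by Lowry.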

Rattus norvegicus = organism: Rattus norvegicus; assay: Evaluated for the maximum stimulation of adenylate cyclase in rat striatal tissue with respect to the maximum stimulation caused by dopamine; assay type: functional, Striatum
D(1A) dopamine receptor = D(1A) dopamine receptor (Rattus norvegicus, UniProt P18901); assay: Effective concentration was determined for the adenylate cyclase activity in rat striatal tissue as a measure of Dopamine receptor D1 functional activity; assay type: tissue-based, Striatum
D(1A) dopamine receptor, sequence (P18901 whole entry): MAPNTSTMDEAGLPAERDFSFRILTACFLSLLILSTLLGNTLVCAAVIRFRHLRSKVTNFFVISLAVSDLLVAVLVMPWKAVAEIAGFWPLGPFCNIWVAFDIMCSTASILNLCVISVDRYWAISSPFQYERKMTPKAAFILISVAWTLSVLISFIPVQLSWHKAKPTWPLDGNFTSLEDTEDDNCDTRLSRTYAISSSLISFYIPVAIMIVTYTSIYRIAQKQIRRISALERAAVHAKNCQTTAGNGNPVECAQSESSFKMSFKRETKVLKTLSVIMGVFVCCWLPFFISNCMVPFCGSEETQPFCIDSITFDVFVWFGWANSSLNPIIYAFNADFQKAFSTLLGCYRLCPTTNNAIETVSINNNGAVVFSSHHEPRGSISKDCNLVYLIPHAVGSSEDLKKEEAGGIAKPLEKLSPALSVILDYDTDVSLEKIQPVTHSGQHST

D(1A) dopamine receptor (Rattus norvegicus), sequence (P18901 whole entry): as above
D(2) dopamine receptor (Rattus norvegicus), sequence (P61169 whole entry): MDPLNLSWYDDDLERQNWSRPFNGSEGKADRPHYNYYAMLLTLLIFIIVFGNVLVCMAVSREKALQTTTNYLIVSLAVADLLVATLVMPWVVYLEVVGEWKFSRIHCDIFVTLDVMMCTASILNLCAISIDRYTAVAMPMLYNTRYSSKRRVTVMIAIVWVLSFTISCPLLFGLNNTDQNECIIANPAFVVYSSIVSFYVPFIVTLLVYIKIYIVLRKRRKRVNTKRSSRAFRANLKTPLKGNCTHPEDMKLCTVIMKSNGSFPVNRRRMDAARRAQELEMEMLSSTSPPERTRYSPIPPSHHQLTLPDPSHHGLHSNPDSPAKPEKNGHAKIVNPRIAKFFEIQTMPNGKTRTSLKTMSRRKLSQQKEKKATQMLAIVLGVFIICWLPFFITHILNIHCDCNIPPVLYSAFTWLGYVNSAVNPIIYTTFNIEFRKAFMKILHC

| Structure (SMILES) | K0.5 [1] | K0.5 [2] | Stimulation (Rattus norvegicus) | EC50 (D(1A) dopamine receptor) |
| --- | --- | --- | --- | --- |
| CCCN1CCC[C@@H]2Cc3n[nH]cc3C[C@H]21 | 49 nM | > 10000 nM | – | – |
| C=CCN1CCc2c(cc(O)c(O)c2Cl)[C@@H](c2ccccc2)C1 | 73 nM | 4 nM | 94% | – |
| Oc1ccc([C@@H]2CNCc3sccc32)cc1O | 142 nM | 61 nM | 120% | 0.7 µM |
| Oc1ccc2c(c1O)CCC(NCc1ccccc1)C2 (configuration not stated) | > 1000 nM | > 1000 nM | 38% | > 1 µM |
| CCCN1Cc2ccccc2[C@@H]2c3cc(O)c(O)cc3CC[C@H]21 | 27 nM | 326 nM | 36% | > 10 µM |
| CN1CCc2cc(Cl)c(O)cc2[C@@H](c2ccccc2)C1 | 600 nM | – | – | – |
| C=CCN1Cc2ccccc2[C@@H]2c3cc(O)c(O)cc3CC[C@H]21 | 182 nM | 328 nM | 32% | > 10 µM |
| Oc1cc2c(cc1O)[C@H]1c3ccccc3CN[C@@H]1CC2 [DIHYDREXIDINE] | 43.8 nM | 2.3 nM | 120% | – |
| Oc1cc2c(cc1O)[C@@H]1c3ccccc3CN[C@@H]1CC2 (relative stereo) | > 1000 nM | > 1000 nM | 17% | – |
| NC[C@@H]1O[C@H](c2ccccc2)Cc2c1ccc(O)c2O | 41 nM | 0.9 nM | 96% | – |
| Oc1cc2c(cc1O)CC(NCc1ccccc1)CC2 (configuration not stated) | 335 nM | > 1000 nM | 25% | > 10 µM |
| NCCc1ccc(O)c(O)c1 [DOPAMINE] | – | 267 nM | 100% | – |
| NC[C@@H]1O[C@H](C23CC4CC(CC(C4)C2)C3)Cc2c1ccc(O)c2O | – | – | 92% | – |
| CN1Cc2ccccc2[C@@H]2c3ccc(O)c(O)c3CC[C@H]21 | 61 nM | 477 nM | 22% | > 10 µM |
